Common to all, as to type: functional
A short description of assay [1]: Geometric mean of antibacterial activity (Gram -ve bacteria) of the compound. A digest of the protocol: (§1)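 Geometric means calculated from agar-dilution MICs (µg/mL), taken separately across the five Gram-positive and the eight Gram-negative panel strains.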
The test system of assay [2] is Mus musculus. Description: Efficacy against Septicemia caused by Staphylococcus aureus in mice by Oral administration. A digest of the protocol:
(§2)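 S. aureus Smith ATCC19636, overnight brain-heart infusion culture diluted in 5% mucin, given i.p. (0.5 mL) to male and female CD-1 mice (18-22 g). Single s.c. or oral dose within 10 min of infection, drug in DMSO/0.5% methocel or as suspension. 3-5 dose groups of six mice; ED50 with 95% limits by Spearman-Kärber from day-7 survival.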

The test system of assay [3] is Staphylococcus epidermidis. Description: Antibacterial activity tested against Staphylococcus epidermidis CPHL A2. In outline:
(§3)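 MICs (µg/mL) determined by conventional agar dilution against a panel of eight Gram-negative and five Gram-positive reference strains.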

The test system of the next assay is Bacteria. As to the kind of experiment: Geometric mean of antibacterial activity (Gram +ve bacteria) of the compound. In outline:
as §1

Assay [4] deals with Staphylococcus aureus. As to the kind of experiment: Antibacterial activity against Staphylococcus aureus MPR 5. In outline:
as §3

Assay [5] relates to Staphylococcus aureus. As to the kind of experiment: Antibacterial activity against Staphylococcus aureus ATCC 6538. A digest of the protocol: as §3
A further assay has as its system Enterobacter cloacae. Description: Antibacterial activity tested against Enterobacter cloacae OMNFI 174.
The subject of another assay is Klebsiella pneumoniae. As to the kind of experiment: Antibacterial activity tested against Klebsiella pneumoniae (Klebsiella pneumoniae) ATCC 10031. In outline:
as §3

Assay [6] has as its system Enterococcus faecium. As to the kind of experiment: Antibacterial activity tested against Enterococcus faecium; Range is 0.06-1 ug/mL.
In the next assay the test system is Providencia stuartii. As to the kind of experiment: Antibacterial activity tested against Providencia stuartii CNUR 5. A digest of the protocol: as §3
The subject of assay [7] is Staphylococcus aureus. As to the kind of experiment: Antibacterial activity tested against Staphylococcus aureus Methicillin-and Ciprofloxacin resistants; Range is 0.05-1 ug/mL.
Another assay has as its system Pseudomonas aeruginosa. Description: Antibacterial activity tested against P. ae (Pseudomonas aeruginosa) ATCC 9027. In outline: as §3
A further assay concerns Shigella. As to the kind of experiment: Antibacterial activity tested against Shigella enteritidis. A digest of the protocol: as §3
Assay [8] is filed under the species Mus musculus. Description: Minimum inhibitory concentration against Septicemia caused by Staphylococcus aureus in mice.
Assay [9] has as its system Streptococcus pneumoniae. Description: Antibacterial activity tested against Streptococcus pneumoniae.
For the next assay, the system named is Proteus vulgaris. Description: Antibacterial activity tested against Proteus vulgaris CNUR 5. In outline:
as §3

For assay [10], the system named is Escherichia coli. As to the kind of experiment: Antibacterial activity tested against Escherichia coli ISF 432. A digest of the protocol:
as §3

Assay [11] relates to Mus musculus. As to the kind of experiment: Efficacy against Septicemia caused by Staphylococcus aureus in mice by subcutaneous administration. The following applies: sc. A digest of the protocol:
as §2

Assay [12] deals with Escherichia coli. As to the kind of experiment: Antibacterial activity tested against Escherichia coli ATCC 8739. In outline: as §3
In assay [13] the test system is Staphylococcus epidermidis. Description: Antibacterial activity tested against Staphylococcus epidermidis HCF Berset C. A digest of the protocol:
as §3

For assay [14], the system named is Enterococcus faecalis. Description: Antibacterial activity tested against Enterococcus faecalis.
In assay [15] the test system is Staphylococcus aureus. Description: Antibacterial activity tested against Staphylococcus aureus; Range is 0.004-0.03 ug/mL.
Assay [16] relates to Escherichia coli. Description: Inhibitory activity against gyrase supercoiling activity from Escherichia coli. A digest of the protocol:
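Inhibition of DNA gyrase supercoiling activity, by a previously described protocol with slight modifications. IC50 derived by densitometric quantification of the supercoiled DNA peak in an agarose gel.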

In assay [17] the test system is Enterococcus faecalis. As to the kind of experiment: Antibacterial activity tested against Streptococcus faecalis LEP Br. A digest of the protocol:
as §3

Assay [18] relates to Enterococcus faecalis. As to the kind of experiment: Antibacterial activity tested against Enterococcus faecalis; Range is 0.13-0.25 ug/mL.
The subject of assay [19] is Enterococcus faecium. As to the kind of experiment: Antibacterial activity tested against Enterococcus faecium; Range is 0.13-2 ug/mL.
Assay [20] deals with Staphylococcus aureus. Description: Antibacterial activity tested against Staphylococcus aureus; Range is 0.016-0.13 ug/mL.
For assay [21], the system named is Staphylococcus aureus. As to the kind of experiment: Antibacterial activity tested against Staphylococcus aureus Methicillin-and Ciprofloxacin resistants; Range is 1-2 ug/mL.
Assay [22] concerns Streptococcus pneumoniae. As to the kind of experiment: Antibacterial activity tested against Streptococcus pneumoniae; Range is 1-2 ug/mL.
The subject of assay [23] is Staphylococcus aureus. Description: Antibacterial activity tested against Staphylococcus aureus; Range is 0.06-0.13 ug/mL.
Assay [24] relates to Staphylococcus aureus. As to the kind of experiment: Antibacterial activity tested against Staphylococcus aureus Methicillin-and Ciprofloxacin resistants; Range is 2-4 ug/mL.
For assay [25], the system named is Enterococcus faecium. Description: Antibacterial activity tested against Enterococcus faecium; Range is 1-32 ug/mL.

In brackets after ≈: the same amount, converted by molar mass. Bounds are passed on as bounds.

In the case of `Cc1c(N2CCc3ccccc3C2)c(N)cc2c(=O)c(C(=O)O)cn(C3CC3)c12`, the values for the Geometric mean (in assay [1]; in the assay with Bacteria) were 0.105 and 0.024, respectively. Also, the median effective dose (ED50) stood at 5 mg/kg in the assay with Mus musculus [2] and 1.3 mg/kg in the assay with Mus musculus [11]. For the same compound, the MIC in [3] is 0.016 µg/mL (≈ 0.0411 µM); in the assay with Staphylococcus aureus [4], 0.008 µg/mL (≈ 0.0205 µM); in the assay with Staphylococcus aureus [5], 0.008 µg/mL (≈ 0.0205 µM); in the assay on Enterobacter cloacae, 0.25 µg/mL (≈ 0.642 µM); with Klebsiella pneumoniae it was 0.06 µg/mL (≈ 0.154 µM); in the assay on Enterococcus faecium [6], 0.06 µg/mL (≈ 0.154 µM). The MIC turned out to be 0.06 µg/mL (≈ 0.154 µM) in the assay on Providencia stuartii; 0.05 µg/mL (≈ 0.128 µM) against Staphylococcus aureus [7]; 0.5 µg/mL (≈ 1.28 µM) against Pseudomonas aeruginosa; 0.25 µg/mL (≈ 0.642 µM) against Shigella; 0.016 µg/mL (≈ 0.0411 µM) in the assay filed under Mus musculus [8]; 0.13 µg/mL (≈ 0.334 µM) against Streptococcus pneumoniae [9]. Also, the MIC in the assay on Proteus vulgaris amounted to 2 µg/mL (≈ 5.14 µM); in the assay with Escherichia coli [10], 8 ng/mL (≈ 0.0205 µM); against Escherichia coli [12] it was 8 ng/mL (≈ 0.0205 µM); in assay [13] it was 0.03 µg/mL (≈ 0.077 µM); with Enterococcus faecalis [14], 0.06 µg/mL (≈ 0.154 µM); in the assay with Staphylococcus aureus [15], 4 ng/mL (≈ 0.0103 µM). The compound further returned an MIC with Enterococcus faecalis [17] of 0.25 µg/mL (≈ 0.642 µM). The compound also had an IC50 in the assay with Escherichia coli [16] of 3.58 µg/mL (≈ 9.19 µM).

On to `Cc1c(N2CCC(C)CC2)c(N)cc2c(=O)c(C(=O)O)cn(C3CC3)c12`, for which the MIC was determined as 0.13 µg/mL (≈ 0.366 µM) in the assay with Enterococcus faecalis [18]; 0.125 µg/mL (≈ 0.352 µM) in [3]; 0.06 µg/mL (≈ 0.169 µM) against Staphylococcus aureus [4]; 0.06 µg/mL (≈ 0.169 µM) in the assay with Staphylococcus aureus [5]; 0.5 µg/mL (≈ 1.41 µM) against Enterobacter cloacae; 0.03 µg/mL (≈ 0.0844 µM) with Klebsiella pneumoniae. Moreover, the minimal inhibitory concentration (MIC) in the assay on Providencia stuartii is 0.5 µg/mL (≈ 1.41 µM); against Enterococcus faecium [19], 0.13 µg/mL (≈ 0.366 µM); against Staphylococcus aureus [20], 0.016 µg/mL (≈ 0.045 µM); with Pseudomonas aeruginosa, 1 µg/mL (≈ 2.81 µM); with Shigella it was 0.5 µg/mL (≈ 1.41 µM); with Staphylococcus aureus [21], 1 µg/mL (≈ 2.81 µM). The minimal inhibitory concentration (MIC) came out at 8 µg/mL (≈ 22.5 µM) with Proteus vulgaris; 30 ng/mL (≈ 0.0844 µM) in the assay with Escherichia coli [10]; 30 ng/mL (≈ 0.0844 µM) with Escherichia coli [12]; 0.125 µg/mL (≈ 0.352 µM) in [13]; 1 µg/mL (≈ 2.81 µM) with Streptococcus pneumoniae [22]; 0.5 µg/mL (≈ 1.41 µM) in the assay on Enterococcus faecalis [17]. The Geometric mean is 0.268 in assay [1] and 0.122 in the assay on Bacteria. Half-maximal inhibition in the assay with Escherichia coli [16] (IC50) required 5.86 µg/mL (≈ 16.5 µM).

Take `Cc1c(N2C[C@@H](C)O[C@@H](C)C2)c(N)cc2c(=O)c(C(=O)O)cn(C3CC3)c12`: the Geometric mean is 0.336 in assay [1] and 0.107 in the assay on Bacteria. In addition, the MIC in the assay with Staphylococcus aureus [23] stood at 0.06 µg/mL (≈ 0.162 µM); in assay [3], 0.125 µg/mL (≈ 0.337 µM); against Staphylococcus aureus [4] it was 0.03 µg/mL (≈ 0.0808 µM); with Staphylococcus aureus [5], 0.03 µg/mL (≈ 0.0808 µM); in the assay on Enterobacter cloacae, 1 µg/mL (≈ 2.69 µM); against Klebsiella pneumoniae, 0.08 µg/mL (≈ 0.215 µM). In addition, the MIC is 1 µg/mL (≈ 2.69 µM) against Providencia stuartii; 4 µg/mL (≈ 10.8 µM) in the assay on Pseudomonas aeruginosa; 2 µg/mL (≈ 5.38 µM) in the assay on Staphylococcus aureus [24]; 1 µg/mL (≈ 2.69 µM) in the assay with Shigella; 1 µg/mL (≈ 2.69 µM) against Enterococcus faecium [25]; 2 µg/mL (≈ 5.38 µM) against Streptococcus pneumoniae [9]. For the same compound, the minimal inhibitory concentration (MIC) amounted to 8 µg/mL (≈ 21.5 µM) against Proteus vulgaris; 8 ng/mL (≈ 0.0215 µM) against Escherichia coli [10]; 8 ng/mL (≈ 0.0215 µM) in the assay on Escherichia coli [12]; 0.125 µg/mL (≈ 0.337 µM) in assay [13]; 0.05 µg/mL (≈ 0.135 µM) against Enterococcus faecalis [14]; 1 µg/mL (≈ 2.69 µM) in the assay with Enterococcus faecalis [17]. Further, the half-maximal inhibitory concentration (IC50) in the assay on Escherichia coli [16] was more than 50 µg/mL.

Broadly, the ED50 is the dose that gives a 50% effect, or the effect in half of the subjects. Low readings indicate an effect at a small dose, high ones a need for a large dose. In general, MIC refers to the least concentration at which growth counts as inhibited. The low end stands for greater potency, the high end for weaker potency. In general, IC50 refers to the concentration at which inhibition is half-maximal. Low readings indicate inhibition by little substance, high ones a need for much substance.

Source of the values: ChEMBL document CHEMBL1129660, “Studies on 6-aminoquinolones: synthesis and antibacterial evaluation of 6-amino-8-methylquinolones” (J Med Chem, 1996).
